Assay results: PubChem BioAssay
The source made the active and inactive calls.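 Rule for the calls: active = fluorescence slope after compound addition differing from the mean of all tested samples at 99.7% confidence, mostly higher but some lower; inactive = the rest.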

biological target: Muscarinic acetylcholine receptor M4 (Homo sapiens) (UniProt P08173); assay: M4-linked GIRK flux change, two-sided – cell-based, HEK293 M4/GIRK, thallium flux, BTC-AM, M4 allosteric agonist project, primary screen (AID 625); conditions: at 10 µM, actives lie on both sides;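 note: thallium influx through GIRK channels coupled to M4 in HEK293 cells with BTC-AM dye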
Summary of the method: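 assay system = HEK293 cells with M4 receptor and GIRK channels | medium = pH 7.3 thallium assay buffer | doses = 10 µM final, single point | timing = cells overnight at 37 °C, BTC-AM loading 1 h, reads 2 min total | signal = BTC-AM fluorescence, 1 Hz kinetic reads | read-out = post-addition slope, 15–24 s, of baseline-normalized fluorescence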

Muscarinic acetylcholine receptor M4 (Homo sapiens), sequence (P08173 whole entry, looked up): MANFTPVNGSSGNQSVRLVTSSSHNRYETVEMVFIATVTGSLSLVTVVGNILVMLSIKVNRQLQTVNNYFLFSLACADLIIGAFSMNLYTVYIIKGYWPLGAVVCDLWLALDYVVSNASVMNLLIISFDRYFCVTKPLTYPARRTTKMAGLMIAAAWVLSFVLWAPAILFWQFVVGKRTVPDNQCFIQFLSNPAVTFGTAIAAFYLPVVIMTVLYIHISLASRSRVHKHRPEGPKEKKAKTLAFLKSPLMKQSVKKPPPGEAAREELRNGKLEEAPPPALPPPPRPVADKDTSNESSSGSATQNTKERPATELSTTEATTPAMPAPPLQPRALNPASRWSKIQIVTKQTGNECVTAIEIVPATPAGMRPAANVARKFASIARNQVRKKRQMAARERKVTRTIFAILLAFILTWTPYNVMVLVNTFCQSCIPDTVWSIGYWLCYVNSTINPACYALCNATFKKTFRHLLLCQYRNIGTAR

Fluorescence slope, inactive:
COc1ccc(C2CC(c3ccc(Cl)cc3)Nc3nc(NC(=O)c4ccco4)nn32)cc1 (stereo not given) 0.00611
CCn1nccc1C(=O)Nc1nccs1 0.00538
FC(F)(F)c1nnc2ccc(NCn3nnc4ccccc43)nn12 0.00533
O=C(NC(C(=O)c1ccccc1)n1ccc(=O)[nH]c1=O)c1ccccc1 (stereo not given) 0.00666
COc1ccc(N2C(=O)C(Cl)=C(Nc3c(C)n(C)n(-c4ccccc4)c3=O)C2=O)cc1 0.00622
Cc1cc(C)nc(N2CCCC(C(=O)Nc3nc4ccc(S(C)(=O)=O)cc4s3)C2)n1 (stereo not given) 0.00564
CCc1nnc(NC(=O)c2ccc(S(=O)(=O)NC3CCCCC3)cc2)s1 0.00791
CC(C)C(=O)Nc1cccc(NC(=O)c2cccnc2)c1 0.00325
CCn1c(Cc2ccccc2)nnc1SCC(=O)Nc1nc2ccccc2s1 0.00499
S=c1[nH]c2ccc(Cl)cc2[nH]1 0.00564
CCOc1ccc2nc(SCC#N)c(C#N)cc2c1 0.00501
Cc1nc(C)c(C(=O)OCC(=O)N2CCN(c3ccccc3)CC2)s1 0.00679
COc1ccc(C(NC(=O)c2ccco2)c2ccc(OC)c(OC)c2)cc1 (stereo not given) 0.00496
Cc1nn(-c2ccccc2)c2c1C(c1c(C)[nH]c(C#N)c1C)C(C#N)=C(N)O2 (stereo not given) 0.00623
CCOC(=O)N1CCN(C(=O)C2c3cc(OC)c(OC)cc3C(=O)N3CCc4ccccc4C23)CC1 (stereo not given) 0.00684
